Experimental data from paper PMC5018462 (Brain research, 2016).
Read-outs that look alike come from different tables or passages of the source.

What was measured:
primary murine microglia = test: Microglial uptake by confocal fluorescence microscopy; assay type: cell-based, murine (C57BL/6); settings: for uptake by primary microglia, unlabeled Aβ42: immunostained with AF488-conjugated secondary antibody
Summary of the method: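 Microglia in glass-bottom dishes in serum- and GM-CSF-free medium at 37 °C. Conditions: 10 µM AF488-Aβ42 over time; various concentrations for 10 min; 5 µM labeled (imaged directly) or unlabeled Aβ42 (Ab9 1:5000, NL493 secondary). Fixed in 3.7% formaldehyde, DAPI, 40X confocal at fixed settings. ImageJ gave background-corrected cell fluorescence, or integrated density per nucleus. Two or three experiments.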

[1] = particularly at physiological pH; ref Jungbauer, et al., 2009; cited from earlier work
[2] = Solubility during SEC isolation in aCSF; assay type: physicochemical; settings: SEC isolation on Superdex 75 in aCSF pH 7.8
Summary of the method: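 It stood 30 min–4 h at room temperature and was spun at 18,000g. Supernatant ran on a BSA-coated Superdex 75 column in aCSF at 0.5 mL min−1, A280 monitored, with fractions kept on ice.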

unlabeled Aβ42 protofibrils: Aβ1–42 soluble protofibrils formed in aCSF and isolated by SEC
uptake by primary microglia, unlabeled Aβ42 (primary murine microglia; 5 µM): rapid and extensive

AF488-N-terminal-labeled Aβ42: N-terminally AF488-labeled Aβ42 of Jungbauer et al., 2009
solubility [1]: limited solubility

unlabeled Aβ42 monomers: Aβ1–42 monomers isolated by SEC in aCSF
uptake by primary microglia, unlabeled Aβ42 (primary murine microglia; 5 µM): not taken up readily

AF488-Aβ42 monomers: Aβ42 monomers labeled at primary amines with Alexa Fluor 488 TFP ester, isolated by SEC
uptake by primary microglia, AF488-labeled Aβ42 (primary murine microglia; 5 µM, imaged directly): not taken up readily | internalization by microglia (confocal) (primary murine microglia; 10 µM, 37 °C, time course, 40X confocal, ImageJ quantitation): Much lower levels | solubility [2]: solubility issues were not encountered
